# CendR NRP1 mod – modulators of CendR peptide binding to human neuropilin-1 | 360,000 compounds, 0.85% hits | O14786 | inhibition, % at 25 µM | FAM-RPARPAR peptide binding to NRP-1, fluorescence polarization;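 active = inhibition or corrected inhibition above about 18%, plus a signal ratio from 0.5 to 1.5, limit read from the data, passing the limit was not always enough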
# SENP6 inh – blocks the human protease SENP6 | Recombinant SENP6 catalytic domain, aminoluciferin luminescence | AID 2599 | inhibition, % at 10 µM | 330,000 compounds, 1.8% hits | Q9GZR1;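 active = inhibition above about 50% at the single tested dose, limit read from the data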;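 also: plate controls were DMSO wells with enzyme for no effect and DMSO wells lacking enzyme for full effect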
# SENP8 block-1 – inhibitors of human SENP8 protease. Q96LD8. recombinant SENP8, Nedd8 substrate fluorescence. 360,000 compounds, 0.64% hits. inhibition, % at 20 µM. AID 602440; in the data active = inhibition mostly above about 40%, no sharp cut-off; inactive = mostly below about 27%
# Target sequence (Q96LD8 whole entry, looked up): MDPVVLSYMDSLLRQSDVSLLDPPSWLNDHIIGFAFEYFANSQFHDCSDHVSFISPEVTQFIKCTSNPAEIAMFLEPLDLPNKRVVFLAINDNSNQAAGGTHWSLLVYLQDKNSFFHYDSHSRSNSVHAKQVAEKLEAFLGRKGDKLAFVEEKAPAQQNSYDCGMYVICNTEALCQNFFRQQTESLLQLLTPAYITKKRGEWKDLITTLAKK
# SENP1 inh – inhibitors of human SENP1 SUMO protease catalytic domain; Q9P0U3; recombinant SENP1 catalytic domain, CyPet-SUMO1-YPet FRET cleavage; inhibition, % at 10 µM; 360,000 compounds, 0.21% hits; AID 624204;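 active = inhibition at least 30% at 10 µM, raw YFP signal under a set limit, fluorescence ratio 0.5 to 1.5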;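 also: 0% = enzyme with DMSO and 100% = no enzyme wells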
# Target sequence (Q9P0U3 419-644 limits assumed): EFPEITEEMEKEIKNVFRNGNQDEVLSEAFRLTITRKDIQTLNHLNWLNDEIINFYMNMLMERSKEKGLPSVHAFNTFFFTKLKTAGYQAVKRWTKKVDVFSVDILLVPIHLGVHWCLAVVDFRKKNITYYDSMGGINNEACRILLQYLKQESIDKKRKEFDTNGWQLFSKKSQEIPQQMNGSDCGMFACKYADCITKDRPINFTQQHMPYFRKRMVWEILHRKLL
#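 Material – human SENP1 catalytic domain · Input – SENP1 enzyme, 20 pM final · Compound dosing – single concentration of 10 µM compound, 0.5% DMSO final · Timing – enzyme reaction for 50 min at room temperature, dark · Measured by – FRET fluorescence in CFP and YFP emission channels · Control set – no-enzyme wells low, DMSO-plus-enzyme wells high control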
# SENP8 block-2 – inhibitors of human SENP8 protease; Q96LD8; purified SENP8, Z-RLRGG-aminoluciferin cleavage, luminescence; inhibition, % at 10 µM; 330,000 compounds, 1.2% hits; AID 2540; in the data active = inhibition above about 50%
# SENP7 block – SENP7 protease inhibition. Q9BQF6. recombinant SENP7, Z-RLRGG-aminoluciferin luminescence, 40 min. inhibition, % at 5 µM. 330,000 compounds, 1.5% hits;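 active = inhibition above about 50% at the single test dose, limit read from the data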;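 also: plate controls were DMSO with enzyme for no effect and no enzyme buffer wells for full effect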
# SENP8 confirm – human SENP8 inhibition, confirmed; shares compounds with SENP7 block; Recombinant SENP8, Z-RLRGG-aminoluciferin luminescence, 60 min; inhibition, % at 12.5 µM; 6,200 compounds, 40% hits;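 active = mean inhibition across replicates above about 50%, limit read from the data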
# SENP6 confirm – confirmation of human SENP6 protease inhibitors; inhibition, % at 12.5 µM; recombinant SENP6, Z-RLRGG-aminoluciferin luminescence; 6,200 compounds, 58% hits; shares compounds with SENP7 block
# SENP7 confirm – human SENP7 inhibition, confirmed; shares compounds with SENP7 block; recombinant SENP7, Z-RLRGG-aminoluciferin luminescence, 40 min; inhibition, % at 12.5 µM; 6,200 compounds, 69% hits; AID 488917
# Casp3 select – caspase-3 inhibition (SENP selectivity assay); 6,200 compounds, 60% hits; purified caspase-3, Z-DEVD-aminoluciferin luminescence, 60 min; inhibition, % at 12.5 µM; shares compounds with SENP7 block; AID 488918;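 active = mean inhibition above about 50%, limit read from the data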;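 also: plate controls were enzyme with DMSO for no effect and wells without caspase-3 for full effect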
# Target sequence (P42574 28-227 limits assumed): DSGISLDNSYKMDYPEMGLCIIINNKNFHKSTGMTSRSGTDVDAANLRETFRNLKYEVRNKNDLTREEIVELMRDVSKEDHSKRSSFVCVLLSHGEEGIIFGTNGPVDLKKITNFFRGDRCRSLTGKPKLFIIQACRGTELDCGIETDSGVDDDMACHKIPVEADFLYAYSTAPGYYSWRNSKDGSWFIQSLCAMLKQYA
# Luc interf – interferes with luciferase luminescence in SENP counter-screen. Pre-incubated SENP8/Z-RLRGG-aminoluciferin, luciferase luminescence interference. shares compounds with SENP7 block. inhibition, % at 12.5 µM. 6,200 compounds, 39% hits. AID 488919;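 active = mean inhibition above about 50% when retested at one dose, limit read from the data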;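 also: plate controls were DMSO wells with completed reaction for no effect and substrate without enzyme for full effect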
# An asterisk follows results filed as active; . = no result shown. In the library only some 3.3% were active in any assay of this set; here they are far more common.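 The calls were made as follows, unless noted: active = mean inhibition above about 50% in the one-dose retest (limit read from the data); inactive = the rest.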
SMILES,CendR NRP1 mod,SENP6 inh,SENP8 block-1,SENP1 inh,SENP8 block-2,SENP7 block,SENP8 confirm,SENP6 confirm,SENP7 confirm,Casp3 select,Luc interf
Fc1ccc(-n2nnc(-c3cnc4ccccc4c3)n2)cc1,-5.8,93.2*,12.3,-1.9,79.6*,96.2*,64.7*,67.0*,26.1,60.9*,32.7
COC(=O)c1cnn(-c2ccccc2)c1N,-0.5,1.0,15.0,2.4,-0.3,4.7,.,.,.,.,.
CCN1CCN(C(C(=O)NC2CCCCC2)c2cc3ccccc3o2)CC1 (configuration not stated),10.0,.,18.4,2.3,.,.,.,.,.,.,.
Cc1cccc(N=C2NC(=O)/C(=C/c3cccs3)S2)c1,-35.2,52.1*,-8.4,3.4,7.4,6.7,6.4,16.3,22.9,15.8,5.9
COc1ccc(Cn2c(C3CC3)nc3ccc(NC(C)=O)cc3c2=O)cc1,0.3,72.6*,-15.4,-0.5,46.1,67.2*,70.2*,68.4*,89.8*,73.3*,41.9
CSCc1ccc(C(=O)Nc2ccc(C(N)=O)cc2)cc1,6.1,82.4*,2.9,0.4,73.6*,86.2*,-10.6,-3.0,13.5,54.7*,4.5
CC(=O)Nc1ccc(N=Nc2c(C)[nH]n(C(N)=S)c2=O)cc1,-4.2,52.8*,8.3,2.9,69.7*,67.4*,63.7*,65.9*,92.6*,92.1*,38.9
COc1ccccc1OCC(=O)Nc1ccccn1,-6.8,82.3*,1.6,1.5,77.8*,85.7*,77.7*,74.1*,93.7*,93.4*,81.1*
CC(C)S(=O)(=O)c1csc(C(=O)Nc2ccc(F)cc2)c1N,-1.6,98.4*,-120.8,0.4,91.7*,98.0*,96.5*,97.3*,102.1*,97.2*,87.3*
CCOc1ccc2nc(NC(=O)CSc3ccc(Cl)cc3)sc2c1,-14.3,-13.2,6.2,-0.7,-8.9,0.2,.,.,.,.,.
CN(C)C(=S)Oc1ccccc1C1SCCS1,-5.3,.,15.4,1.5,.,.,.,.,.,.,.
Cc1c(C(=O)Nc2cccc([N+](=O)[O-])c2)csc1-c1ccccc1,-4.2,72.1*,25.4,1.4,2.3,97.3*,31.6,27.0,45.3,76.2*,51.9*
COCCNC(=O)[C@@H]1CCCN1S(=O)(=O)c1cccc2cccnc12,6.6,-9.8,8.9,-4.5,-2.8,5.2,.,.,.,.,.
COc1cc(/C=N/N=C(N)N)ccc1OCc1ccc(Cl)cc1,3.7,-38.2,25.5,0.2,-27.0,-11.7,.,.,.,.,.
CCCOc1ccc(OCCSc2ncccn2)cc1,4.1,77.8*,24.7,1.3,42.9,65.2*,36.5,54.4*,86.5*,52.8*,46.9
O=C(c1ccc(Cl)cc1)c1coc2ccc(O)cc12,-7.9,85.9*,12.9,1.2,78.1*,77.5*,6.8,88.1*,99.2*,72.6*,1.6
COc1cc(CN2C[C@@H](CO)O[C@@H](n3cnc4c(NCCCO)ncnc43)C2)cc(OC)c1OC,4.2,.,0.2,3.1,.,.,.,.,.,.,.
Cc1cc(NS(=O)(=O)c2ccc(NC(=O)Nc3ccccc3)cc2)no1,0.5,53.8*,19.6,0.7,22.7,33.0,34.2,30.4,67.1*,68.8*,30.2
O=c1c(-c2ccccc2)coc2c(CN3CCCCC3)c(O)ccc12,14.3,-10.3,-290.1,-1.3,-13.0,9.7,.,.,.,.,.
O=S(=O)(c1cccnc1)N1CCn2cccc2C1c1ccccc1F (configuration not stated),-10.6,2.7,-4.5,-3.2,-3.0,-5.6,.,.,.,.,.
CCOc1ccc(CCNC(=O)c2ccc(C)c(S(=O)(=O)N3CCOCC3)c2)cc1OCC,0.4,.,-1.6,-0.3,.,.,.,.,.,.,.
N/C(=N\OC(=O)CCCc1ccccc1)c1ccccc1,9.2,31.0,3.6,0.6,6.8,1.7,.,.,.,.,.
CN(C)c1ccc(-c2noc(-c3ccccc3O)n2)cc1,9.2,-24.5,-50.1,-0.1,27.3,90.0*,10.6,19.0,17.4,49.5,11.9
COc1cc([N+](=O)[O-])ccc1N/C=C/C(=O)c1cccs1,132.6,86.5*,-33.5,-23.7,52.8*,97.3*,33.2,55.4*,47.9,47.9,23.9
COC(=O)C1(C(=O)OC)C2CCCCC2N(S(=O)(=O)c2ccc(C)cc2)[C@@H]1CC(C)=O (some centres not stated),-7.2,.,10.3,1.0,.,.,.,.,.,.,.
SMILES,CendR NRP1 mod,SENP6 inh,SENP8 block-1,SENP1 inh,SENP8 block-2,SENP7 block,SENP8 confirm,SENP6 confirm,SENP7 confirm,Casp3 select,Luc interf
COc1ccc(N(CC(=O)NCc2cccs2)S(=O)(=O)c2ccc(F)cc2)cc1,2.5,-0.8,4.2,0.2,-6.8,8.1,.,.,.,.,.
CC(C)c1ccccc1OCC(=O)NCC(c1cccs1)N1CCOCC1 (configuration not stated),1.7,-0.6,6.4,0.1,4.1,9.5,.,.,.,.,.
CN(C)c1cc(Nc2ccc(O)cc2)c([N+](=O)[O-])c2nonc12,-8.8,-5.3,39.2,-7.7,-6.8,-0.6,.,.,.,.,.
CCc1ccc2c(c1)c1nc(C)sc1n2CC(=O)OC,-9.2,6.3,13.0,-0.7,5.7,2.8,.,.,.,.,.
CCN(CC)c1ccc(/C=N/NC(=O)c2ccoc2C)c(O)c1,-6.1,98.0*,-115.8,-56.5,94.1*,100.5*,96.2*,97.7*,103.4*,40.2,4.7
O=C(c1ccccc1)c1cc2ccc(O)cc2oc1=O,-8.1,95.3*,-150.9,-28.1,95.8*,98.4*,97.6*,98.8*,102.3*,97.9*,95.5*
O=C(c1ccccc1)c1coc2c1C(=O)c1ccccc1C2=O,13.4,84.9*,52.4*,3.7,33.3,17.7,22.7,74.9*,48.0,14.1,14.8
CN1CCN(c2ccc(CNC(=O)C3(C)Cc4c(-c5ccccc5)ccnc4O3)cc2)CC1 (configuration not stated),-2.4,.,6.3,0.6,.,.,.,.,.,.,.
CCOc1ccc(N/C(N)=N/c2nc(CSc3nnc(C)s3)cc(=O)[nH]2)cc1,1.4,54.7*,25.0,-1.6,3.5,-0.1,-10.8,-7.7,-7.0,-3.4,-7.2
Cc1ccc2nc(NC(=S)NC(=O)c3ccc(OC(C)C)cc3)sc2c1,2.9,-5.6,12.8,0.7,1.2,-9.4,.,.,.,.,.
C/C(=N\NC(=O)c1n[nH]c2c1CCC2)c1cccs1,3.3,86.9*,26.8,3.7,82.3*,86.6*,12.8,4.6,-7.8,9.5,0.6
COc1ccc(NC(=O)c2ccc(-c3ccc([N+](=O)[O-])cc3)o2)cc1,-1.6,-17.9,17.4,2.3,-4.1,-8.5,.,.,.,.,.

# High-throughput results as filed in PubChem.
